Measured values collected from several papers.
Lines come from different studies, so protocols differ.
DUOX2: DUOX2 (Homo sapiens, UniProt Q9NRD8)
HTR1F: 5-hydroxytryptamine receptor 1F (HTR1F, Homo sapiens, UniProt P30939)
MPO: Myeloperoxidase (MPO, Homo sapiens, UniProt P05164)

SMILES | target | test | setting | quantity | result
O=c1oc2cc(O)ccc2c2ccc(O)cc12 | Glutaminase kidney isoform, mitochondrial (GLS, Homo sapiens, UniProt O94925) | binding, SPR | – | Kd | 0.000266 µM
C[C@H]1COC2=C1C(=O)C(=O)c1c2ccc2c1CCCC2(C)C | DUOX2 | enzyme activity, inhibitor | cell membranes | IC50 | 2.1 µM
Nc1ncnc2c1ncn2[C@@H]1O[C@H](COP(=O)(O)OP(=O)(O)OP(=O)(O)OP(=O)(O)OP(=O)(O)OC[C@H]2O[C@@H](n3cnc4c(N)ncnc43)[C@H](O)[C@@H]2O)[C@@H](O)[C@H]1O | adk (Escherichia coli, UniProt P69441) | binding, ITC | – | Kd | 0.2 µM
CN(C)CCOC1=Cc2ccccc2Sc2ccc(Cl)cc21 | HTR1F | G protein activation, agonist, BRET | – | EC50 | 1.82 µM
CC(=O)c1cccc(NC(=O)c2cc3c(cc2[N+](=O)[O-])OCO3)c1 | MPO | enzyme activity, inhibitor | – | IC50 | 10 µM
CCOc1ccccc1OCCN[C@H](C)Cc1ccc(OC)c(S(N)(=O)=O)c1 | Anoctamin-1 (Ano1, Mus musculus, UniProt Q8BHY3) | ion current, inhibitor, patch clamp | – | IC50 | 7.22 µM
C[C@@H]1CN(C(=O)[C@@H]2CN(C(C)(C)C)C[C@H]2c2ccc(F)cc2F)C[C@H](C)[C@@]1(O)c1ccccc1 | Melanocortin receptor 4 (MC4R, Homo sapiens, UniProt P32245) | ligand displacement, radioligand | – | Ki | 0.199 µM
CCCC(=O)NCCCN1CCc2c([nH]c3ccc(Cl)cc23)C1 | Sodium-dependent noradrenaline transporter (SLC6A2, Homo sapiens, UniProt P23975) | transporter uptake, inhibitor | – | IC50 | 250 µM
COc1ccc(CNC(=O)c2cc3c(cc2[N+](=O)[O-])OCO3)cc1 | MPO | enzyme activity, inhibitor | – | IC50 | 4.5 µM
Cc1coc2c1C(=O)C(=O)c1c-2ccc2c1CCCC2(C)CO (stereo not shown) | DUOX2 | enzyme activity, inhibitor | cell membranes | IC50 | 8.9 µM
O=c1oc(-c2cccnc2)nc2ccccc12 | Plasma kallikrein (KLKB1, Homo sapiens, UniProt P03952) | enzyme activity, inhibitor, absorbance | – | IC50 | > 50 µM
CN1CCN2c3ccccc3Cc3ccccc3C2C1 (stereo not shown) | HTR1F | G protein activation, agonist, BRET | – | EC50 | 0.0475 µM
CC(C)CCC[C@@H](C)[C@H]1CC[C@H]2[C@@H]3CC[C@H]4C[C@H](N)CC[C@]4(C)[C@H]3CC[C@]12C | Phosphatidylinositol 3,4,5-trisphosphate 5-phosphatase 1 (INPP5D, Homo sapiens, UniProt Q92835) | enzyme activity, inhibitor, absorbance | pH 7.4 | IC50 | 22.4 µM
